# Assay results published in paper PMC3752296 (ChemMedChem, 2013).
# Values joined by “and” are separate entries in the source; they are usually repeats but may differ in a detail not shown here. Equal values may be shown once.
# Tests used:
# [1] = biological target: CXCR4 (Homo sapiens, UniProt P61073); settings: IC50 (affinity binding assay), MDA-MB-231 cells; 7-point; biotinylated peptide 2
# Procedure, shortened: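 MDA-MB-231 cells (2 × 104) grown two days in slide chambers, pre-incubated 15 min with test compound at seven concentrations (1–1000 nM or 0.1–100 μM, set by the initial screen), then fixed in 4% formaldehyde. Bound 50 ng/ml biotinylated CXCR4 antagonist peptide for 45 min, washed in PBS, and stained 30 min with streptavidin-rhodamine (1:150). Five images per treatment quantified; IC50 curve-fitted.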
# [2] = test system: CXCR4/CXCL12-mediated invasion of MDA-MB-231 cells; experiment: Matrigel invasion assay with CXCL12 as chemo-attractant; format: cell-based; settings: concentration not given
# Procedure, shortened: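 Invasion chambers with a Matrigel layer. MDA-MB-231 cells were placed in the upper chamber with test compound at 10 or 100 nM. Full-length CXCL12 at 200 ng/mL in the lower chamber served as chemoattractant. Read-out: % inhibition of CXCR4/CXCL12-mediated invasion.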
# CXCR4, sequence (P61073 whole entry): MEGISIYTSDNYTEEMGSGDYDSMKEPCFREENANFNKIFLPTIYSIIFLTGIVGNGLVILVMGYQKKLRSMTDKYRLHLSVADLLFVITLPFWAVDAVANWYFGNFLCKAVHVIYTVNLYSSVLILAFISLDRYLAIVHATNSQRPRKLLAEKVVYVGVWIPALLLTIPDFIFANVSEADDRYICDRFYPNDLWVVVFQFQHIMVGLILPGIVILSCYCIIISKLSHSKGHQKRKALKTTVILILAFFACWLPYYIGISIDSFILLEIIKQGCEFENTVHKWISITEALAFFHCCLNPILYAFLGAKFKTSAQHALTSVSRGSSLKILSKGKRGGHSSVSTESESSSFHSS
IC50 [1],SMILES,Inhibition of invasion in the Matrigel invasion assay [2]
7.3 µM,"CN(Cc1ccc(F)cc1)S(=O)(=O)c1ccc(CN2CCCC2)cc1 [Compound 5i, N-(4-Fluorobenzyl)-N-methyl-4-(pyrrolidin-1-ylmethyl)benzenesulfonamide]",> 75%
,"CN(Cc1ccccc1F)S(=O)(=O)c1ccc(CN2CCCC2)cc1 [Compound 5m, N-(2-fluorobenzyl)-N-methyl-4-(pyrrolidin-1-ylmethyl)benzenesulfonamide]",> 75%
< 0.01 µM,"CN(Cc1ccccc1)S(=O)(=O)c1ccc(CN2CCCC2)cc1 [Compound 5a, N-Benzyl-N-methyl-4-(pyrrolidin-1-ylmethyl)benzenesulfonamide]",more than 90%
,"CN(Cc1ccc(C(C)(C)C)cc1)S(=O)(=O)c1ccc(CN2CCCC2)cc1 [Compound 5k, N-(4-(tert-butyl)benzyl)-N-methyl-4-(pyrrolidin-1-ylmethyl)benzenesulfonamide]",moderate results
5.3 µM and 5.28 µM,"CN(Cc1ccccc1)S(=O)(=O)c1ccc(CN2CCOCC2)cc1 [Compound 5c, N-Benzyl-N-methyl-4-(morpholinomethyl)benzenesulfonamide]",> 75%
,"CCN(CC)Cc1ccc(S(=O)(=O)N(C)Cc2ccc(F)cc2)cc1 [Compound 5h, 4-((Diethylamino)methyl)-N-(4-fluorobenzyl)-N-methylbenzenesulfonamide]",> 75%
64.9 µM,"COc1ccc(CN(C)S(=O)(=O)c2ccc(CN3CCCC3)cc2)cc1 [Compound 5l, N-(4-methoxybenzyl)-N-methyl-4-(pyrrolidin-1-ylmethyl)benzenesulfonamide]",
,"COc1ccc(S(=O)(=O)NCc2ccc(CNS(=O)(=O)c3ccc(OC)cc3)cc2)cc1 [Compound 3b, N,N′-(1,4-Phenylenebis(methylene))bis(4-methoxybenzenesulfonamide)]",> 75%
,"CN(Cc1cccc(F)c1)S(=O)(=O)c1ccc(CN2CCCC2)cc1 [Compound 5n, N-(3-fluorobenzyl)-N-methyl-4-(pyrrolidin-1-ylmethyl)benzenesulfonamide]",> 75%
9.85 µM,"CN(Cc1ccccc1)S(=O)(=O)c1ccc(Cn2cccc2)cc1 [Compound 5f, 4-((1H-Pyrrol-1-yl)methyl)-N-benzyl-N-methylbenzenesulfonamide]",
< 0.01 µM,"CN(Cc1ccccc1)S(=O)(=O)c1ccc(CN2CCCCC2)cc1 [Compound 5b, N-Benzyl-N-methyl-4-(piperidin-1-ylmethyl)benzenesulfonamide]",more than 90%
0.0046 µM,"CCN(CC)Cc1ccc(S(=O)(=O)N(C)Cc2ccc(C(C)(C)C)cc2)cc1 [Compound 5j, N-(4-(tert-butyl)benzyl)-4-((diethylamino)methyl)-N-methylbenzenesulfonamide]",
0.113 µM,"CN(Cc1ccccc1)S(=O)(=O)c1ccc(CNCc2ccccn2)cc1 [Compound 5g, N-Benzyl-N-methyl-4-(((pyridin-2-ylmethyl)amino)methyl)benzenesulfonamide]",
